Experimental data: ChEMBL document CHEMBL1148372 (J Med Chem, 2004); call rule not given here
Several values for one entry are separate records, joined by “and”; a condition that tells them apart may be missing. Equal values may be shown once.

Tests used:
[1] = biological target: T1, 5-hydroxytryptamine receptor 1A (Homo sapiens, UniProt P08908); assay: Binding affinity towards human 5-hydroxytryptamine 1A receptor
T1 sequence (P08908 whole entry): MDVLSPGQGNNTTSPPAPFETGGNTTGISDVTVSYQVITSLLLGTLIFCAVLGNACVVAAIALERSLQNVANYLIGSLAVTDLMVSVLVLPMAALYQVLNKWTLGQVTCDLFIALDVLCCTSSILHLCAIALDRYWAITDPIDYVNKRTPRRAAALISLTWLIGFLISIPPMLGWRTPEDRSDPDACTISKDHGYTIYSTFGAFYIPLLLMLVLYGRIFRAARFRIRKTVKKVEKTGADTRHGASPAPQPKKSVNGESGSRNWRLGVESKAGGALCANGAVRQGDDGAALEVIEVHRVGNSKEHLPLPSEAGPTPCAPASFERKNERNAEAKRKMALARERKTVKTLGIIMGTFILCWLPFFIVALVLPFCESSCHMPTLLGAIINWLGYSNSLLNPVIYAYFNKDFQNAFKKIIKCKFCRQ

[2] = biological target: T2, Adrenergic receptor alpha-2 (Homo sapiens, UniProt P08913+P18825+P18089); assay: Binding affinity towards human alpha-2 adrenergic receptor; assay type: protein assay
T2 sequence (P08913 whole entry): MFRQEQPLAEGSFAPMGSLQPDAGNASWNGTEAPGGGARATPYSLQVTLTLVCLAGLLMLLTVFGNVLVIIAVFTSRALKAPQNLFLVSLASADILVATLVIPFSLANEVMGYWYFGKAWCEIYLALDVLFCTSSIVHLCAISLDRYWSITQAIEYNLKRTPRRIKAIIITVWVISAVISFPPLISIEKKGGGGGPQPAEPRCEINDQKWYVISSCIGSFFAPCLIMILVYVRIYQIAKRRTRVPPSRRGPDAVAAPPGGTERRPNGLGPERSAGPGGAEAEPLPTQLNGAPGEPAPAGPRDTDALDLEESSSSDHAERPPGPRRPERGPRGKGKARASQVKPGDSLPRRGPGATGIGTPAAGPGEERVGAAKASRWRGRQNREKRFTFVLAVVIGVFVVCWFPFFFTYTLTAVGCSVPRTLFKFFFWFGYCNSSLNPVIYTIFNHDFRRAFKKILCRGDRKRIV
T2 sequence (P18825 whole entry): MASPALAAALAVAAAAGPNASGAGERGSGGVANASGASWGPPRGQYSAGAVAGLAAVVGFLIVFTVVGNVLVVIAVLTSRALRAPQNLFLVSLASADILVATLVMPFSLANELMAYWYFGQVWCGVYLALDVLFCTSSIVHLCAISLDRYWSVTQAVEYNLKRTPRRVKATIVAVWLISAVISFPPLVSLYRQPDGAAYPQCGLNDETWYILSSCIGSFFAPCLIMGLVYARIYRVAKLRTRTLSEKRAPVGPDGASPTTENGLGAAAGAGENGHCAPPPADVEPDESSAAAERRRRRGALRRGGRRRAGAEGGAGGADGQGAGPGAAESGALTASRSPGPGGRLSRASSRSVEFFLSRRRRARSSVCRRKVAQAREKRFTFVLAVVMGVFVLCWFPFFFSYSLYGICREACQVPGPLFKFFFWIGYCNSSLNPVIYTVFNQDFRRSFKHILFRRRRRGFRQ
T2 sequence (P18089 whole entry): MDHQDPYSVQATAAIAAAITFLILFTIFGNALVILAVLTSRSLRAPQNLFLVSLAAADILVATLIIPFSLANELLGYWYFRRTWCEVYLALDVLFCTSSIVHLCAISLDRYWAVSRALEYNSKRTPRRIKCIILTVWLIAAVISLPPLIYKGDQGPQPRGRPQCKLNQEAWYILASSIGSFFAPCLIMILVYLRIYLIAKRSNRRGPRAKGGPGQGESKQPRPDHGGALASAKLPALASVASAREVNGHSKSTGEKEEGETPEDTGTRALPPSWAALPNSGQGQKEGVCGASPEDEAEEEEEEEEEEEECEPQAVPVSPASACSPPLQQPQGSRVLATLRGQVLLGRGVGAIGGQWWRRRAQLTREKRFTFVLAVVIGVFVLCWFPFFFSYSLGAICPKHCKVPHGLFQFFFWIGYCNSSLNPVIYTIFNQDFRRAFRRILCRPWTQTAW

D(4) dopamine receptor [3] = biological target: T3, D(4) dopamine receptor (Homo sapiens, UniProt P21917); assay: Binding affinity towards human D4.4 receptor
T3 sequence (P21917 whole entry): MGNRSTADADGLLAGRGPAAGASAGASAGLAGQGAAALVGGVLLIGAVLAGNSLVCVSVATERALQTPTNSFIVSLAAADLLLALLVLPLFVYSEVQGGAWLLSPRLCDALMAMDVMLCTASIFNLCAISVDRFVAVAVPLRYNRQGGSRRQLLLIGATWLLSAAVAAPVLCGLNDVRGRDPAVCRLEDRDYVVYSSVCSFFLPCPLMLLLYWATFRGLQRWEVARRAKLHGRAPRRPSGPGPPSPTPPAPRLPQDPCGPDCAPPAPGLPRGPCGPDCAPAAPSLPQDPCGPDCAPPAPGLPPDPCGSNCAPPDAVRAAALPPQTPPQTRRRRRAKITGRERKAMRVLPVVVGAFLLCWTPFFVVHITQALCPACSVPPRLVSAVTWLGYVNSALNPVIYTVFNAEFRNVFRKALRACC
Summary of the method: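 Membranes from HEK-293 cells transfected with human D4.4 receptor, stored at -80 °C. Filtration through glass microfiber filters, three cold Tris washes, scintillation counting; Ki derived.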

D(4) dopamine receptor [4] = biological target: T4, D(4) dopamine receptor (Rattus norvegicus, UniProt P30729); assay: In vitro effective concentration tested on HEK293 cells co-transfected with rat Dopamine receptor D4 using FLIPR assay; assay type: cell-based
T4 sequence (P30729 whole entry): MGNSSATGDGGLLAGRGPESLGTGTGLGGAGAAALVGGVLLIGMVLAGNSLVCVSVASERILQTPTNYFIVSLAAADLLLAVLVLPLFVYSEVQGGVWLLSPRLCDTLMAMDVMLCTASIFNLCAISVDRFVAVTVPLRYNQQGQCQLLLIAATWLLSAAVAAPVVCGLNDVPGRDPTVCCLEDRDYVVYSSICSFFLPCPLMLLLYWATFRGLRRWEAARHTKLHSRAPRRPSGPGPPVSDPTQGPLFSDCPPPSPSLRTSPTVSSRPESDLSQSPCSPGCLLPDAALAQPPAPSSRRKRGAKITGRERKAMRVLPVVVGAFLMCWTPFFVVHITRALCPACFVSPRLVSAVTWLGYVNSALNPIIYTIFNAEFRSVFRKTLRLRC

D(2) dopamine receptor [5] = biological target: T5, D(2) dopamine receptor (Homo sapiens, UniProt P14416); assay: Binding affinity towards human Dopamine receptor D2
[6] = biological target: D(2) dopamine receptor (Rattus norvegicus) (UniProt P61169); assay: In vitro efficacy tested on rat Dopamine receptor D2 were co-expressed with GRqo5 in HEK293 cells using FLIPR assay (Efficacy relative to 10 uM dopamine); assay type: cell-based
D(2) dopamine receptor [7] = biological target: T6, D(2) dopamine receptor (Rattus norvegicus, UniProt P61169); assay: In vitro effective concentration tested on HEK293 cells co-transfected with rat Dopamine receptor D2 using FLIPR assay; assay type: cell-based
D(2) dopamine receptor [8] = biological target: T5, D(2) dopamine receptor; assay: In vitro effective concentration tested on HEK293 cells co-transfected with human Dopamine receptor D2 using FLIPR assay; Not an agonist up to 10 uM; assay type: functional, cell-based
D(3) dopamine receptor = D(3) dopamine receptor (Homo sapiens, UniProt P35462); assay: Binding affinity towards human Dopamine receptor D3
[9] = biological target: Kappa-type opioid receptor (Homo sapiens, UniProt P41145); assay: Binding affinity towards human Opioid receptor kappa 1
Rattus norvegicus [10] = assay: In vivo maximal penile erection in rats 60 min after subcutaneous administration; assay type: functional
Summary of the method: (§1)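 Conscious male Wistar rats, adapted 60 min to a dim red-lit room, tested between 9:00 a.m. and 3:00 p.m. Dosed subcutaneously, then caged singly and observed directly for 60 min. Percent incidence is the share of animals with one or more erections; 8–30 animals per group. Maximally effective dose is the dose giving peak incidence, with significance versus control.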

Rattus norvegicus [11] = assay: In vivo maximal effective dose tested in rats for erection 60 min after subcutaneous administration; assay type: functional; summary of the method: as §1
D(2) dopamine receptor [12] = biological target: T5, D(2) dopamine receptor; assay: In vitro efficacy tested on human Dopamine receptor D2 were co-expressed with GRqo5 in HEK293 cells using FLIPR assay (Efficacy relative to 10 uM dopamine); assay type: functional, cell-based
D(4) dopamine receptor [13] = biological target: T4, D(4) dopamine receptor; assay: In vitro effective concentration tested on HEK293 cells co-transfected with rat Dopamine receptor D4 using FLIPR assay; Not an agonist up to 10 uM; assay type: functional, cell-based
Summary of the method: (§2)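 HEK cells co-transfected with the target receptor plus Gαqo5. […] Compounds were tested up to 10 µM. Untransfected cells served as a control.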

[14] = biological target: D(2) dopamine receptor (Rattus norvegicus) (UniProt P61169); assay: In vitro efficacy tested on ferret Dopamine receptor D2 were co-expressed with GRqo5 in HEK293 cells using FLIPR assay (Efficacy relative to 10 uM dopamine); assay type: functional, cell-based; summary of the method: as §2
[15] = biological target: D(2) dopamine receptor (Rattus norvegicus) (UniProt P61169); assay: In vitro efficacy tested on rat Dopamine receptor D2 were coexpressed with GRqo5 in HEK293 cells using FLIPR assay (Efficacy relative to 10 uM dopamine); assay type: functional, cell-based; summary of the method: as §2
D(4) dopamine receptor [16] = biological target: T3, D(4) dopamine receptor; assay: In vitro effective concentration tested on HEK293 cells co-transfected with human Dopamine receptor D4 using FLIPR assay; Not an agonist up to 10 uM; assay type: functional, cell-based
Summary of the method: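 Human D4.4 receptor co-expressed with Gαqo5 in HEK293 cells, plated at 20 000 cells/well and grown 2 days. Loaded with 4 µM Fluo-4 and 0.04% Pluronic F-127 in DPBS with glucose and pyruvate for 1 h at 23 °C, then washed. Compound added and fluorescence read over 3 min on FLIPR. […] EC50 is the concentration giving half-maximal response.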

[17] = biological target: T1, 5-hydroxytryptamine receptor 1A; assay: In vitro binding affinity tested on human 5-hydroxytryptamine 1A receptor
D(2) dopamine receptor [18] = biological target: T5, D(2) dopamine receptor; assay: In vitro binding affinity tested on human Dopamine receptor D2 using [3H]spiperon as a radioligand
D(2) dopamine receptor [19] = biological target: T5, D(2) dopamine receptor; assay: In vitro binding affinity tested on human Dopamine receptor D2 (long) using [3H]spiperon as a radioligand
D(2) dopamine receptor [20] = biological target: T5, D(2) dopamine receptor; assay: In vitro binding affinity tested on human Dopamine receptor D2 (short) using [3H]spiperone as a radioligand
[21] = biological target: T7, D(4) dopamine receptor (Homo sapiens) (UniProt P21917); assay: In vitro efficacy tested on human Dopamine receptor D4.4 were co-expressed with GRqo5 in HEK293 cells using FLIPR assay (Efficacy relative to 10 uM dopamine); assay type: cell-based
T7 sequence (whole entry): T3 sequence (P21917 whole entry)
Summary of the method: (§3)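 HEK293 cells coexpressing human D4.4 receptor and Gαqo5, plated at 20 000 cells/well and grown 2 days. Loaded 1 h at 23 °C with 4 µM Fluo-4 plus 0.04% Pluronic F-127 in DPBS, washed four times. Compound added, fluorescence read over 3 min.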

D(2) dopamine receptor [22] = biological target: T6, D(2) dopamine receptor; assay: In vitro effective concentration tested on HEK293 cells co-transfected with rat Dopamine receptor D2 using FLIPR assay; Not an agonist up to 10 uM; assay type: functional, cell-based
[23] = Binding affinity tested against D4.2 receptor in Chinese hamster ovary cell line (CHO cells) using [3H]spiperone as a radioligand; assay type: cell-based, Cricetulus griseus
D(4) dopamine receptor [24] = biological target: T3, D(4) dopamine receptor; assay: In vitro EC50 tested on HEK293 cells co-transfected with human Dopamine receptor D4.4 using FLIPR assay; assay type: cell-based; summary of the method: as §3

Sequence of D(2) dopamine receptor (Rattus norvegicus) (P61169 whole entry): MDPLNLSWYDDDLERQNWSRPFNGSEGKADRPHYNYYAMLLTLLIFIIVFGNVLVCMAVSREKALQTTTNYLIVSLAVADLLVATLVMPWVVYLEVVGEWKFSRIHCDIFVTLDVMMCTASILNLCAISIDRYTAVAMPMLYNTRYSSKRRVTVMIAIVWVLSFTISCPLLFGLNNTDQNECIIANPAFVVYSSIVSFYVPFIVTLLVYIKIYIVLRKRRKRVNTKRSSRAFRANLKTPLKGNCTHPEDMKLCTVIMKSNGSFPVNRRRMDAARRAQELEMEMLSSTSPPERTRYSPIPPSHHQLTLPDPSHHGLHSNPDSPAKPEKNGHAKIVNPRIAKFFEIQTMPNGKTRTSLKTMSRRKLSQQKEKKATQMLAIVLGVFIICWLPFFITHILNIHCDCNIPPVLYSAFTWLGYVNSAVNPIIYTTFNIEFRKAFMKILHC
T5 sequence (P14416 whole entry): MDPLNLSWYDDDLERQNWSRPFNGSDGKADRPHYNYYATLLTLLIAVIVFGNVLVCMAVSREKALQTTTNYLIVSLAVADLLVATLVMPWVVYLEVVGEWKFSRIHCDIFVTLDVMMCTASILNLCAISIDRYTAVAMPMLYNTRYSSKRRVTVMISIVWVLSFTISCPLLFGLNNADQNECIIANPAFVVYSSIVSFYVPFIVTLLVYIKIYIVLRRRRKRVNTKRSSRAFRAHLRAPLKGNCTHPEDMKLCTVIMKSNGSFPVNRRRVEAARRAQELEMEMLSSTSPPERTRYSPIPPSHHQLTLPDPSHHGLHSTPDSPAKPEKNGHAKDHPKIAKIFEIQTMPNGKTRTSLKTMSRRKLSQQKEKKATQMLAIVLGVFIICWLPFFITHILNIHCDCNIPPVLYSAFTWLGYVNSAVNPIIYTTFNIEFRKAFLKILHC
T6 sequence (P61169 whole entry): as the sequence (P61169 whole entry) above
Sequence of D(3) dopamine receptor (P35462 whole entry): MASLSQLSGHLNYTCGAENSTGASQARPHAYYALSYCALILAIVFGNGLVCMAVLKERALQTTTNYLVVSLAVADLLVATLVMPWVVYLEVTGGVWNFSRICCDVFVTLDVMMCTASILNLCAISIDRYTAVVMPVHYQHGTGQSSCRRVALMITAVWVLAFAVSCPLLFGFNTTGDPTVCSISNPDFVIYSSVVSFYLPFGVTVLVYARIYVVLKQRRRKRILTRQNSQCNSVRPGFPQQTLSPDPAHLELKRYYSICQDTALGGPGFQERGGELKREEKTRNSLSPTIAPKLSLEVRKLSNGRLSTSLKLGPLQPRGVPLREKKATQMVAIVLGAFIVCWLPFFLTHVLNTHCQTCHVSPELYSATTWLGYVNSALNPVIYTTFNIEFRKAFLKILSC
Sequence of Kappa-type opioid receptor (P41145 whole entry): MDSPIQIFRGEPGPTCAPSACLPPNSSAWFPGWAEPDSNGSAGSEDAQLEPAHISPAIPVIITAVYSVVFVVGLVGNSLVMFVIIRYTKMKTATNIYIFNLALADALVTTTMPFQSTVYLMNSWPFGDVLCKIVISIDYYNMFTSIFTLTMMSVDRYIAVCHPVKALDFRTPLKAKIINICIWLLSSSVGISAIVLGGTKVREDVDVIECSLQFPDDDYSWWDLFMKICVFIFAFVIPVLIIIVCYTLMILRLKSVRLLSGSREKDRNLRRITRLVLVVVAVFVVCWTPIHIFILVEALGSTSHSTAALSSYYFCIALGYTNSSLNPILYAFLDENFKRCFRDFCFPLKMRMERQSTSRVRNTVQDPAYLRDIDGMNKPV

Fc1ccc2[nH]c(CN3CCN(c4ccccn4)CC3)cc2c1
Ki [1]: 0.2 µM
Ki [2]: 0.4 µM
Ki (D(4) dopamine receptor [3]): 0.0036 µM
EC50 (D(4) dopamine receptor [4]): 0.036 µM
Ki (D(2) dopamine receptor [5]): 0.12 µM
Efficacy [6]: 89%
EC50 (D(2) dopamine receptor [7]): 0.055 µM
EC50 (D(2) dopamine receptor [8]): Not Active
Ki (D(3) dopamine receptor): 0.56 µM
Ki [9]: 0.3 µM
Activity (Rattus norvegicus [10]): 83%
Effective dose (Rattus norvegicus [11]): 1 µM/kg

CN[C@@H]1Cc2cccc3[nH]c(=O)n(c23)C1 [SUMANIROLE]
Efficacy (D(2) dopamine receptor [12]): 93%
EC50 (D(4) dopamine receptor [13]): Not Active
Efficacy [14]: 90%
Efficacy [15]: 103%
EC50 (D(4) dopamine receptor [16]): Not Active

c1ccc(N2CCN(Cc3nc4ccccc4[nH]3)CC2)nc1 [ABT-724]
Ki [17]: > 10 µM and 2780 µM
EC50 (D(4) dopamine receptor [4]): 0.0143 µM
Ki (D(2) dopamine receptor [18]): 0.16 µM
Ki (D(2) dopamine receptor [19]): 15 µM
Ki (D(2) dopamine receptor [20]): 51 µM
Efficacy [21]: 61%
EC50 (D(2) dopamine receptor [22]): Not Active
EC50 (D(2) dopamine receptor [8]): Not Active
Activity (Rattus norvegicus [10]): 77%
Effective dose (Rattus norvegicus [11]): 0.03 µM/kg

c1ccc(N2CCN(Cc3nc4ccccc4[nH]3)CC2)cc1
Ki [23]: 0.033 µM
EC50 (D(4) dopamine receptor [24]): 0.0306 µM
Efficacy [21]: 33%
Activity (Rattus norvegicus [10]): 75%
Effective dose (Rattus norvegicus [11]): 0.03 µM/kg
